Laboratory results reported in PubChem BioAssay AID1744 (Vanderbilt High Throughput Screening Facility, 2009).

Target: Muscarinic acetylcholine receptor M1 (Rattus norvegicus) (UniProt P08482)
Assay: agonist potency across muscarinic M1-M5 subtypes, profiling panel, selectivity assay for M1 allosteric modulator project, cell-based, agonist mode (AID 1744)
Conditions: CHO-K1 rat M1, Fluo-4 calcium flux
Summary of the method: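 assay system = CHO-K1 cells stably carrying rat M1 muscarinic receptor | times = Fluo-4 dye loading for 1 h at 37 °C | medium = pH 7.4 loading buffer | detection = Fluo-4 calcium fluorescence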

First: CCOC(=O)N1CCC(NCCNC(=O)c2ccccc2Cl)CC1
Second: CCOC(=O)N1CCC(NCCNC(=O)c2ccccc2C)CC1
The EC50 of the first is 4.1-fold higher: 804 nM for the first, 198 nM for the second.

Compared with CCOC(=O)N1CCC(NCCNC(=O)c2cccs2)CC1, CCOC(=O)N1CCC(NCCNC(=O)c2ccccc2)CC1 is 11-fold lower in EC50: 1740 nM for the first, 152 nM for the second. The second is the more potent here.

CCOC(=O)N1CCC(NCCNC(=O)c2ccc(F)c(F)c2)CC1 and CCOC(=O)N1CCC(NCCNC(=O)c2cccc(F)c2)CC1 are within 1.5-fold of each other in EC50: 211 nM for the first, 154 nM for the second.

Compared with CCOC(=O)N1CCC(NCCNC(=O)c2cccc(OC)c2)CC1, CCOC(=O)N1CCC(NCCNC(=O)c2ccc(F)cc2)CC1 is 2.8-fold lower in EC50: 438 nM for the first, 154 nM for the second.
